Assay results taken from ChEMBL document CHEMBL4266039, “Overcoming Time-Dependent Inhibition (TDI) of Cytochrome P450 3A4 (CYP3A4) Resulting from Bioactivation of a Fluoropyrimidine Moiety” (J Med Chem, 2018).

Key:
Cytochrome P450 3A4 = Cytochrome P450 3A4 (Homo sapiens, UniProt P08684); assay: Inhibition of CYP3A4 in human liver microsomes using testosterone as substrate preincubated for 30 mins followed by substrate/NADPH addition measured after 10 mins by LC-MS/MS analysis; type: ADME
Rattus norvegicus [1] = assay: Anti-alzheimer activity in rat assessed as reduction in amyloid beta40 levels in cerebrospinal fluid at 30 mg/kg, po relative to control; type: functional; set-up: scale not given: the % may be the effect or the level left
Beta-secretase 1 = Beta-secretase 1 (Homo sapiens, UniProt P56817); assay: Inhibition of purified human BACE1
Rattus norvegicus [2] = assay: Anti-alzheimer activity in rat assessed as reduction in amyloid beta40 levels in cerebrospinal fluid at 10 mg/kg, po relative to control; type: functional; set-up: scale not given: the % may be the effect or the level left
[3] = AUC (0 to infinity) in Han Wistar rat at 10 mg/kg, po; type: ADME, organism-based; set-up: dose 10 mg/kg, route oral, time infinity; settings: in vivo
In short: (§1)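 Wistar Han rats received a single oral dose of 10 mg/kg. AUC(0-∞), Cmax and oral bioavailability (F%) were derived from this oral arm.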

[4] = Cmax in Han Wistar rat at 10 mg/kg, po; type: ADME, organism-based; set-up: dose 10 mg/kg, route oral; settings: in vivo; in short: as §1
[5] = Oral bioavailability in Han Wistar rat at 10 mg/kg; type: ADME, organism-based; settings: in vivo; in short: as §1
[6] = Clearance in Han Wistar rat at 2 mg/kg, iv; type: ADME, organism-based; settings: in vivo
In short: (§2)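 Same Wistar Han rat PK study, intravenous arm at 2 mg/kg. Clearance, Vd,ss and t1/2 were taken from the iv data.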

[7] = Volume of distribution at steady state in Han Wistar rat at 2 mg/kg, iv; type: ADME, organism-based; settings: in vivo, read-out: Vdss; in short: as §2
[8] = Half life in Han Wistar rat at 2 mg/kg, iv; type: ADME, organism-based; settings: in vivo; in short: as §2
[9] = Protein binding in rat plasma; type: ADME, cell-free; settings: read-out: PPB (converted)

Chain of Cytochrome P450 3A4 (P08684 whole entry): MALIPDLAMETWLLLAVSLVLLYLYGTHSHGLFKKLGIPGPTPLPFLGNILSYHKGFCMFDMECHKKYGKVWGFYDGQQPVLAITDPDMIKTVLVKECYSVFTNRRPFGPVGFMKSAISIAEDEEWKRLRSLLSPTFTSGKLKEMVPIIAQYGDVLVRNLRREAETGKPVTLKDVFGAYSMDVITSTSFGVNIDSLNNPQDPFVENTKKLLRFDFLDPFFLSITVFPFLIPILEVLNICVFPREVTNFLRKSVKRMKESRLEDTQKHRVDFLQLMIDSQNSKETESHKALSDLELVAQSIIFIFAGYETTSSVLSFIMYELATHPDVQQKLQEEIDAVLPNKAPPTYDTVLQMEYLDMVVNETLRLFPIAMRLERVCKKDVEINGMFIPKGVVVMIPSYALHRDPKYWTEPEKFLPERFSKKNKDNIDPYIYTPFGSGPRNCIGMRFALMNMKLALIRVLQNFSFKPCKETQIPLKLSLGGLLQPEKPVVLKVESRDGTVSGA
Chain of Beta-secretase 1 (P56817 whole entry): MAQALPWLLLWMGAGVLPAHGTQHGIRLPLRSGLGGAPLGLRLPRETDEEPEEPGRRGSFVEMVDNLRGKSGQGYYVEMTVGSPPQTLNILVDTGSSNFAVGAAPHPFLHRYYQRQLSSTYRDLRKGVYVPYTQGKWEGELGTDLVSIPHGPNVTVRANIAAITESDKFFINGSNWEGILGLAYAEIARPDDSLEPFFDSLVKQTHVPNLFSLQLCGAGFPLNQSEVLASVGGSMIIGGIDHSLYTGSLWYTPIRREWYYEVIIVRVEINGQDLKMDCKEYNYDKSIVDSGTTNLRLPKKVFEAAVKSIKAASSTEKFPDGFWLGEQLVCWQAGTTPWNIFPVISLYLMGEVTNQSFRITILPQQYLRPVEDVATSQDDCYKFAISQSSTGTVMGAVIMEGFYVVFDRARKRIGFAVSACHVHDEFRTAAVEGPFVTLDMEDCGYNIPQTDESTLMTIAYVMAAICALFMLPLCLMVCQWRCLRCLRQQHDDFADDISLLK

Structure (SMILES) | IC50 (Cytochrome P450 3A4) [nM] | Ki (Beta-secretase 1) [nM] | other results
CN1C(=O)[C@@H]2CN(c3ccc(F)cc3)C[C@]2(c2cc(-c3cccc(C#N)c3)cs2)N=C1N | > 30000 | – | –
CN1C(=O)[C@@H]2CN(c3ncccn3)C[C@]2(c2cc(-c3cccc(C#N)c3)cs2)N=C1N | > 30000 | – | –
COc1nc(N2C[C@H]3C(=O)N(C)C(=N)N[C@@]3(c3cc(-c4cccc(C#N)c4)cs3)C2)ncc1F | – | – | Activity (Rattus norvegicus [1]): 45%
CCCOc1nc(N2C[C@H]3C(=O)N(C)C(=N)N[C@@]3(c3cc(-c4cccc(C#N)c4)cs3)C2)ncc1F | 1200 | 1 | Activity (Rattus norvegicus [1]): 12%
CN1C(=N)N[C@@]2(c3cc(-c4cccc(C#N)c4)cs3)CN(c3ncc(F)c(N4CCOCC4)n3)C[C@H]2C1=O | > 30000 | 1 | Activity (Rattus norvegicus [2]): 17%
COc1cc(C#N)cc(-c2csc([C@]34CN(c5ncc(F)cn5)C[C@H]3C(=O)N(C)C(=N)N4)c2)c1 | 1600 | 1 | –
CCc1nc(N2C[C@H]3C(=O)N(C)C(=N)N[C@@]3(c3cc(-c4cccc(C#N)c4)cs3)C2)ncc1F | 900 | 1 | Activity (Rattus norvegicus [2]): 49%
CN1C(=N)N[C@@]2(c3cc(-c4cccc(Cl)c4)cs3)CN(c3ncc(F)cn3)C[C@H]2C1=O | 1200 | 1 | –
CN1C(=N)N[C@@]2(c3cc(Br)cs3)CN(c3ncc(F)cn3)C[C@H]2C1=O | 900 | 100 | –
CN1C(=N)N[C@@]2(c3cc(-c4cccc(C#N)c4)cs3)CN(c3ncc(F)c(N4CCCC4)n3)C[C@H]2C1=O | > 30000 | 3 | Activity (Rattus norvegicus [2]): 2%
CN1C(=N)N[C@@]2(c3cc(-c4ccc(F)c(C#N)c4)cs3)CN(c3ncc(F)cn3)C[C@H]2C1=O | 5700 | 4 | –
CN1C(=N)N[C@@]2(c3cc(-c4cc(F)cc(C#N)c4)cs3)CN(c3ncc(F)cn3)C[C@H]2C1=O | 1600 | 2 | –
Cc1nc(N2C[C@H]3C(=O)N(C)C(=N)N[C@@]3(c3cc(-c4cccc(C#N)c4)cs3)C2)nc(C)c1F | – | 1 | Activity (Rattus norvegicus [2]): 54%; AUC(0-inf) [3]: 34 µM·h; Cmax [4]: 5.8 µM; bioavailability [5]: 54%; clearance [6]: 5.6 mL/min/kg; Vd [7]: 1 L/kg; half-life [8]: 2.1 h; fraction unbound [9]: 0.003
Cc1nc(N2C[C@H]3C(=O)N(C)C(=N)N[C@@]3(c3cc(-c4cccc(C#N)c4)cs3)C2)ncc1F | 600 | 0.7 | Activity (Rattus norvegicus [2]): 38%
CN1C(=N)N[C@@]2(c3cc(-c4cc(F)cc(F)c4)cs3)CN(c3ncc(F)cn3)C[C@H]2C1=O | 1000 | 10 | –
COc1nc(N2C[C@H]3C(=O)N(C)C(=N)N[C@@]3(c3cc(-c4cccc(C#N)c4)cs3)C2)nc(C)c1F | 11000 | 0.7 | –
CCOc1nc(N2C[C@H]3C(=O)N(C)C(=N)N[C@@]3(c3cc(-c4cccc(C#N)c4)cs3)C2)ncc1F | 700 | 1 | Activity (Rattus norvegicus [1]): 20%
CN1C(=N)N[C@@]2(c3cc(-c4ccc(Cl)c(C#N)c4)cs3)CN(c3ncc(F)cn3)C[C@H]2C1=O | 5500 | 10 | –
